Test results from ChEMBL document CHEMBL4373710, “DNA Structural Alteration Leading to Antibacterial Properties of 6-Nitroquinoxaline Derivatives” (J Med Chem, 2019).
≈ marks a conversion by molar mass, not a printed value. Calls of active or inactive are those of the source. No cut-off for these calls is given here.

Tests used:
Staphylococcus aureus [1] = assay: Disruption of cell membrane in Staphylococcus aureus assessed as accumulation of propidium iodide negative cells at 3.5 uM by flow cytometric analysis (reference value: 98.2%); format: functional
Staphylococcus aureus [2] = assay: Induction of morphological changes in Staphylococcus aureus assessed as cell aggregation at 3.5 to 5 uM by atomic force microscopic analysis; format: functional, organism-based
Staphylococcus aureus [3] = assay: Induction of morphological changes in Staphylococcus aureus assessed as changed population at 3.5 uM measured after 2 hrs by flow cytometric analysis (reference value: 5.71%); format: functional
Staphylococcus aureus [4] = assay: Disruption of preformed biofilm in Staphylococcus aureus at MIC measured after 12 hrs by crystal violet staining based light microscopic analysis; format: functional, organism-based
How it was run: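 Planktonic cells washed off; 1% crystal violet 10 min, solubilised in 30% acetic acid, A550 read; wells also imaged at 20X by light microscopy.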

[5] = Antibacterial activity against Arthrobacter chlorophenolicus A6MTCC3706 by broth microdilution assay; format: functional; settings: Pseudarthrobacter chlorophenolicus
How it was run: (§1)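 Broth microdilution per CLSI; 5×10^5 cfu/mL bacteria in LB broth; compounds from DMSO stocks, final DMSO under 0.6%, with DMSO control. Plates incubated at the strain's recommended growth temperature and time; growth read as OD600.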

[6] = system: Staphylococcus epidermidis; assay: Antibacterial activity against Staphylococcus epidermidis MTCC3615 by broth microdilution assay; format: functional; how it was run: as §1
Calf thymus DNA [7] = assay: Binding affinity to calf thymus DNA by isothermal titration calorimetric analysis; format: nucleic-acid assay; settings: Bos taurus
DNA [8] = assay: Binding affinity to Staphylococcus aureus DNA assessed as formation of DNA superstructure at 1:1 to 3:1 compound to DNA ratio by atomic force microscopic analysis; format: nucleic-acid assay
How it was run: (§2)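 Isolated S. aureus genomic DNA (2.8 Mbp) treated with compound at increasing [compound]:[DNA bp] ratios, up to 3:1. Imaged by atomic force microscopy against untreated DNA.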

Staphylococcus aureus [9] = assay: Inhibition of DNA synthesis in Staphylococcus aureus at 3.5 uM measured after 1 hr by BrdU incorporation assay; format: functional, organism-based
How it was run: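 Log-phase S. aureus (10^5–10^6 CFU/mL) exposed to 3.5 µM for 1 h at 37°C, then BrdU pulse for 30 min; fixed in paraformaldehyde, permeabilised (Triton X-100/lysostaphin), DNA denatured in 2N HCl, stained with FITC anti-BrdU antibody, confocal imaging.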

Staphylococcus aureus [10] = assay: Induction of morphological changes in Staphylococcus aureus assessed as change in microbe length at 3.5 uM by atomic force microscopic analysis (reference value: 1.37 +/- 0.09 micrometer); format: functional
Staphylococcus aureus [11] = assay: Induction of DNA fragmentation in Staphylococcus aureus at 3.5 uM by EtBr staining based confocal laser scanning fluorescence microscopic analysis; format: functional, organism-based
Staphylococcus aureus [12] = assay: Induction of morphological changes in Staphylococcus aureus assessed as unchanged population at 7.5 uM measured after 2 hrs by flow cytometric analysis (reference value: 90.4%); format: functional
Calf thymus DNA [13] = assay: Binding affinity to calf thymus DNA assessed as appearance of induced CD at […] by circular dichroism method; format: nucleic-acid assay; settings: Bos taurus
DNA [14] = assay: Inhibition of ethidium bromide binding to Staphylococcus aureus DNA assessed as Stern-Volmer quenching constant by fluorescence assay; format: nucleic-acid assay
How it was run: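 Fluorescence intercalator displacement: S. aureus genomic DNA 10 µM plus EtBr 5 µM in 10 mM NaP pH 7, 10 mM NaCl, 1% DMSO, at 25 and 37 °C; titrated with 2.5–100 µM compound. Excitation 480 nm, emission 520–700 nm, inner-filter corrected, triplicates; Stern–Volmer analysis, F0/F = 1 + Ksv[Q].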

Staphylococcus aureus [15] = assay: Disruption of cell membrane in Staphylococcus aureus assessed as accumulation of propidium iodide positive cells at 5 uM by flow cytometric analysis (reference value: 1.7%); format: functional
[16] = system: Poly(dA-dT)oligonucleotide; assay: Binding affinity to poly(dA-dT) DNA (unknown origin) assessed as change in B-DNA structure up to 6:1 compound to DNA ratio by circular dichroism method; format: nucleic-acid assay
How it was run: (§3)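 Poly(dA-dT)·poly(dA-dT) or poly(dG-dC)·poly(dG-dC) held at 10 µM. Titrated with compound from 20 to 60 µM and followed by circular dichroism for change in the B-DNA band and appearance of induced CD.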

[17] = system: Pseudarthrobacter chlorophenolicus; assay: Binding affinity to Arthrobacter chlorophenolicus DNA assessed as change in B-DNA structure by circular dichroism method
How it was run: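 Genomic DNA isolated from overnight cultures of each strain. Titrated with compound from 15 to 60 µM in a 10 mm quartz cuvette. CD spectra recorded from 230 to 500 nm at 100 nm/min; ellipticity followed at 320 nm.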

DNA [18] = assay: Induction of DNA condensation in Staphylococcus aureus assessed as nucleoid shrinkage at 10 uM after 1 hr by DAPI staining-based confocal laser scanning fluorescence microscopic analysis; format: nucleic-acid assay
How it was run: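 S. aureus grown 6 h at 37 °C, washed into PBS and exposed to 10 µM compound or 0.5% DMSO for 1 h at 37 °C with shaking. Fixed in paraformaldehyde for 30 min at 4 °C, then DAPI-stained for 5 min. Nucleoid and cell areas measured from phase contrast/DAPI images; N/C ratio from 35 cells over three independent experiments, mean ± SD.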

Staphylococcus aureus [19] = assay: Induction of morphological changes in Staphylococcus aureus at 3.5 uM measured after 6 hrs by acridine orange dye based confocal laser scanning fluorescence microscopic analysis; format: functional, organism-based
How it was run: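 S. aureus with 3.5 µM for 6 h at 37°C; fixed in paraformaldehyde, permeabilised with 0.2% Triton X-100 and lysostaphin 0.05 mg/mL; stained with acridine orange 3 µM for 5 min at 37°C; confocal imaging at 60X.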

Staphylococcus aureus [20] = assay: Induction of morphological changes in Staphylococcus aureus assessed as unchanged population at 5 uM measured after 2 hrs by flow cytometric analysis (reference value: 90.4%); format: functional
[21] = system: Poly(dG-dC)oligonucleotide; assay: Binding affinity to poly(dG-dC) DNA (unknown origin) assessed as appearance of induced CD by circular dichroism method; format: nucleic-acid assay; how it was run: as §3
DNA [22] = assay: Binding affinity to Staphylococcus aureus DNA assessed as transition of local to global DNA at 1:1 to 3:1 compound to DNA ratio by atomic force microscopic analysis; format: nucleic-acid assay; how it was run: as §2
Staphylococcus aureus [23] = assay: Induction of DNA breaks in Staphylococcus aureus at 3.5 uM by TUNEL staining based confocal laser scanning fluorescence microscopic analysis; format: functional, organism-based
How it was run: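 S. aureus treated with 3.5 µM or 0.5% DMSO; pelleted, fixed in 16% paraformaldehyde 30 min at 4°C, permeabilised with 0.2% Triton X-100 plus lysostaphin 0.05 mg/mL; TdT tailing with fluorescent nucleotides 60 min at 37°C, stopped with 2X SSC; confocal imaging with fluorescein filter.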

Escherichia coli = assay: Antibacterial activity against Escherichia coli MTCC1916 by broth microdilution assay; format: functional; how it was run: as §1
Calf thymus DNA [24] = assay: Binding affinity to calf thymus DNA assessed as change in B-DNA structure at 265 nm by circular dichroism method; format: nucleic-acid assay; settings: Bos taurus
Pseudomonas aeruginosa = assay: Antibacterial activity against Pseudomonas aeruginosa MTCC1688 by broth microdilution assay; format: functional; how it was run: as §1
Staphylococcus aureus [25] = assay: Induction of morphological changes in Staphylococcus aureus assessed as changed population at 5 uM measured after 2 hrs by flow cytometric analysis (reference value: 5.71%); format: functional
Staphylococcus aureus [26] = assay: Disruption of cell membrane in Staphylococcus aureus assessed as accumulation of propidium iodide positive cells at 3.5 uM by flow cytometric analysis (reference value: 1.7%); format: functional

Structure (SMILES): CN(C)CCCNc1nc2cc([N+](=O)[O-])ccc2nc1NCc1ccc(C(F)(F)F)cc1
- Activity (Staphylococcus aureus [1]): 91.6%
- Activity (Staphylococcus aureus [2]): Active
- Activity (Staphylococcus aureus [3]): 10.2%
- Activity (Staphylococcus aureus [4]): Active
- MIC [5]: 0.897 µg/mL (≈ 2 µM)
- MIC [6]: 2.24 µg/mL (≈ 4.99 µM)
- Ka (Calf thymus DNA [7]): 2.27 ×10⁴ /M
- Activity (DNA [8]): Active
- inhibition (Staphylococcus aureus [9]): Active
- Activity (Staphylococcus aureus [10]): 2.3 um
- Activity (Staphylococcus aureus [11]): Active
- Activity (Staphylococcus aureus [12]): 81%
- Activity (Calf thymus DNA [13]): Dose-dependent effect
- KSV (DNA [14]): 1 ×10⁴ /M
- Activity (Staphylococcus aureus [15]): 20.4%
- Activity [16]: inactive
- Activity [17]: Dose-dependent effect
- Activity (DNA [18]): Active
- Activity (Staphylococcus aureus [19]): Active
- Activity (Staphylococcus aureus [20]): 82.4%
- Activity [21]: Dose-dependent effect
- Activity (DNA [22]): Active
- Activity (Staphylococcus aureus [23]): Active
- MIC (Escherichia coli): 3.36 µg/mL (≈ 7.49 µM)
- Activity (Calf thymus DNA [24]): Dose-dependent effect
- MIC (Pseudomonas aeruginosa): 6.73 µg/mL (≈ 15 µM)
- Activity (Staphylococcus aureus [25]): 14.6%
- Activity (Staphylococcus aureus [26]): 7.96%
